From ChEMBL document CHEMBL1129729, “Orally active fibrinogen receptor antagonists. 2. Amidoximes as prodrugs of amidines” (J Med Chem, 1996) come the findings set out here.

For experiment [1], the species on record is Homo sapiens. Kind of experiment: Inhibition of platelet aggregation in human platelet rich plasma(h-PRP) induced by adenosine 5-diphosphate (ADP). It is filed as functional. The method in brief:
(§1)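 ADP-induced aggregation of human platelet-rich plasma, measured in vitro. Plasma came from at least two donors. IC50 was read from the inhibition of aggregation.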

In experiment [2] the target is Integrin alpha-IIb/beta-3 (Homo sapiens, UniProt P05106+P08514). Briefly: Inhibition of FG binding to alpha IIb beta-3 integrin. It is filed as protein-complex assay. A digest of the protocol:
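Binding of fibrinogen to immobilized purified GP IIb-IIIa (αIIbβ3). IC50 was calculated by log-linear regression and is the mean of at least two independent experiments.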

Experiment [3] is filed under the species Homo sapiens. Briefly: Inhibition of platelet aggregation of human platelet rich plasma(h-PRP) induced by adenosine 5-diphosphate (ADP).(oral activity in mice). Format: functional. Particulars: read-out: ID50 (the source's name). A digest of the protocol: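 Mice got about 100 mg/kg orally, suspended in 10% gelatin (particle <1 µm); one mouse was killed at 1 h and one at 3 h for plasma. Serial dilutions of plasma (100 µL) were mixed with 300 µL human PRP and aggregated with 10 µM ADP (final). Dose divided by the IC50 dilution factor gave ID50; 1 h and 3 h values pooled, mean ± SEM.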

The species entered for experiment [4] is Homo sapiens. Kind of experiment: Compound was tested for inhibition of platelet aggregation of human platelet rich plasma(h-PRP) induced by adenosine 5-diphosphate (ADP). It is filed as functional. A digest of the protocol: as §1

Structures are written as SMILES. pIC50: −log10 of the molar value. Where only a bound is given, the exact number is not on record here.

Sequence of Integrin alpha-IIb/beta-3 (P05106 27-788 limits assumed): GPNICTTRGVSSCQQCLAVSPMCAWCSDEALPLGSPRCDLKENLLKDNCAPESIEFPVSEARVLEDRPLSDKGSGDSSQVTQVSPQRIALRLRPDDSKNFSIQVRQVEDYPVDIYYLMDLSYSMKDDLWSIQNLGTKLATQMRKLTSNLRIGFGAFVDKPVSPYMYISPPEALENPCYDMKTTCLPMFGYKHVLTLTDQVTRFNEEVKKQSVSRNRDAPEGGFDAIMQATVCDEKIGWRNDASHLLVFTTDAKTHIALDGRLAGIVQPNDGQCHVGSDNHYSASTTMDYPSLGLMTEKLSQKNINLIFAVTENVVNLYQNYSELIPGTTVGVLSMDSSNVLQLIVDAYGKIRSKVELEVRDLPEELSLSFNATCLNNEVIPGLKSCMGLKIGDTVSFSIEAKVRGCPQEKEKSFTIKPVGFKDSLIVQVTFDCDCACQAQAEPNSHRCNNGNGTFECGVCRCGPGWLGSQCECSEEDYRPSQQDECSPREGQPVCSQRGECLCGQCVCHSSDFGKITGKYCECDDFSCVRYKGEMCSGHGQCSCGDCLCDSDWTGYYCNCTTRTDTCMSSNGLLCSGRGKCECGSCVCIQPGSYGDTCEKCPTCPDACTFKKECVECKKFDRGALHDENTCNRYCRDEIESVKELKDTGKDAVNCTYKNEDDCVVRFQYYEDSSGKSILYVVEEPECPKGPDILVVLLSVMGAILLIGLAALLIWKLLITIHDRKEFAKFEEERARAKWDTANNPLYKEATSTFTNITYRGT
Sequence of Integrin alpha-IIb/beta-3 (P08514 32-887 limits assumed): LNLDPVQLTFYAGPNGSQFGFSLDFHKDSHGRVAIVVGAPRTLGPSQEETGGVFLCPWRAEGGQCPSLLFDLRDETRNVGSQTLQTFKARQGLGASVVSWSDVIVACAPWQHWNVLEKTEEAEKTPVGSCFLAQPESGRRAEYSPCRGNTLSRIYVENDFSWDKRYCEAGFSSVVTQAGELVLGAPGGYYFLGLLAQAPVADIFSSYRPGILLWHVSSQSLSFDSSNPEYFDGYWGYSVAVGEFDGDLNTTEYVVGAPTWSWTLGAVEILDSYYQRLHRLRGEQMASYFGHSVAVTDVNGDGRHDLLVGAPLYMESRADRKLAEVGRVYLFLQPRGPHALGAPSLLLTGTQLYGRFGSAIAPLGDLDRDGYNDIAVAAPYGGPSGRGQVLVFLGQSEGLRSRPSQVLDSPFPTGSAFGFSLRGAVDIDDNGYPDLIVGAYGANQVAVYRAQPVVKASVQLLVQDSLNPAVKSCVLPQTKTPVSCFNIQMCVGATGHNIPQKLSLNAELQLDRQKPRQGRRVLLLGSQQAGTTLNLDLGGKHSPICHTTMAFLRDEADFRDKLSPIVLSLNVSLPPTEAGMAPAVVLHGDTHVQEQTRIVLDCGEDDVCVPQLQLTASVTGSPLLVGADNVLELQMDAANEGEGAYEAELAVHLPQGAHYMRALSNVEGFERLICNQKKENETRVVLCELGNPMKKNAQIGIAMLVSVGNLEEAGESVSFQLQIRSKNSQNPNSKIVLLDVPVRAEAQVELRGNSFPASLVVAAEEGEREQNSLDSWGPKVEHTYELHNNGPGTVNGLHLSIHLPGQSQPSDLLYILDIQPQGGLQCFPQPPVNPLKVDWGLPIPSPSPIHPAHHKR
Sequence of Integrin alpha-IIb/beta-3 (P08514 891-1039 limits assumed): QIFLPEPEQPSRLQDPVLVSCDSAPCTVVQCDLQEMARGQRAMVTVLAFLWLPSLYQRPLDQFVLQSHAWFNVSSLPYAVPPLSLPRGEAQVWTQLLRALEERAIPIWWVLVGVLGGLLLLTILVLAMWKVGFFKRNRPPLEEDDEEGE

Take `CCOC(=O)NC(=N)c1ccc(C(=O)N[C@@H](Cc2ccc(OC(C)=O)cc2)C(=O)N2CCC(OCC(=O)OC(C)C)CC2)cc1`: the pIC50 in experiment [1] is less than 4.00; in experiment [2], less than 5.00. Moreover, the ED50 in experiment [3] turned out to be 0.9 mg/kg.

As to `CC(C)OC(=O)COc1ccc(C(=O)CN(C)C(=O)c2ccc(C(=N)N)cc2)cc1OCC(=O)OC(C)C`, the negative-log IC50 (pIC50) in experiment [1] is 6.46; in experiment [2] it was 6.05. Also, the ED50 in experiment [3] amounted to 11 mg/kg.

As to `CCOC(=O)NC(=N)c1ccc(C(=O)N[C@@H](Cc2ccc(O)cc2)C(=O)N2CCC(OCC(=O)O)CC2)cc1`, the pIC50 in experiment [1] was 5.71; in experiment [2] it was 7.05. For the same molecule, in experiment [3], the ED50 was found to be 10.7 mg/kg.

Consider `CC(C)OC(=O)OC(C)OC(=O)COC1CCN(C(=O)[C@H](C)NC(=O)c2ccc(C(=N)NO)cc2)CC1` (stereo not given in full), for which the pIC50 in experiment [1] was less than 4.22; in experiment [2], less than 5.00. For the same molecule, in experiment [3], the ED50 was determined as 0.34 mg/kg.

As for `CCOC(=O)COC1CCN(C(=O)[C@H](Cc2ccc(O)cc2)NC(=O)c2ccc(C(N)=NC(=O)OCC)cc2)CC1`, the pIC50 in experiment [1] was 4.40; in experiment [2] it was less than 5.10. Besides, in experiment [3], the ED50 was 1.4 mg/kg.

Regarding `CCCCOC(=O)NC(=N)c1ccc(C(=O)N[C@@H](C)C(=O)N2CCC(OCC(=O)OCC)CC2)cc1`, the pIC50 was less than 4.00 in experiment [1] and less than 5.00 in experiment [2]. For the same molecule, the ED50 in experiment [3] came out at 0.3 mg/kg.

Consider `CCOC(=O)NC(=N)c1ccc(C(=O)N(C)CC(=O)c2ccc(OCC(=O)OC(C)C)c(OCC(=O)OC(C)C)c2)cc1`, for which the negative logarithm of the IC50 (pIC50) in experiment [1] was less than 4.00; in experiment [2], less than 5.00. Besides, in experiment [3], the ED50 turned out to be 1.4 mg/kg.

On to `CCOC(=O)COC1CCN(C(=O)[C@H](Cc2ccc(O)cc2)NC(=O)c2ccc(C(=N)N)cc2)CC1`, for which the pIC50 in experiment [1] was 7.20; in experiment [2], 7.29. Besides, the ED50 in experiment [3] was determined as 6.9 mg/kg.

`COC(=O)COc1ccc(C(=O)CN(C)C(=O)c2ccc(C(=N)NO)cc2)cc1OCC(=O)OC`: the results for the pIC50 in experiment [1] and in experiment [2] were less than 4.00 and less than 5.00, respectively. Also, the ED50 in experiment [3] amounted to 0.7 mg/kg.

`C[C@H](NC(=O)c1ccc(C(=N)NO)cc1)C(=O)N1CCC(OCC(=O)O)CC1`: the pIC50 is 4.86 in experiment [1] and 6.23 in experiment [2]. In addition, the ED50 in experiment [3] was 5.1 mg/kg.

As for `CN(CC(=O)c1ccc(OCC(=O)O)c(OCC(=O)O)c1)C(=O)c1ccc(C(=N)N)cc1`, the figures for the pIC50 in experiment [1] and in experiment [2] were 7.29 and 9.40, respectively. For the same molecule, the ED50 in experiment [3] was determined as 11.2 mg/kg.

`CCOC(=O)COC1CCN(C(=O)[C@H](C)NC(=O)c2ccc(C(=N)N)cc2)CC1`: the pIC50 was 6.30 in experiment [1] and 6.79 in experiment [2]. Also, the ED50 in experiment [3] amounted to 1.8 mg/kg.

For the molecule `CCOC(=O)COC1CCN(C(=O)[C@H](Cc2ccc(O)cc2)NC(=O)c2ccc(C(=N)NO)cc2)CC1`, the pIC50 in experiment [1] is less than 4.00; in experiment [2], less than 5.00. Further, the ED50 in experiment [3] came out at 2.6 mg/kg.

With `N=C(N)c1ccc(C(=O)N[C@@H](Cc2ccc(O)cc2)C(=O)N2CCC(OCC(=O)O)CC2)cc1` [LAMIFIBAN], the pIC50 in experiment [2] was 8.85; in experiment [4], 7.48. Further, in experiment [3], the ED50 came out at 8.5 mg/kg.

Turning to `C[C@H](NC(=O)c1ccc(C(=N)N)cc1)C(=O)N1CCC(OCC(=O)O)CC1` [RO-44-3888], the pIC50 in experiment [1] was 7.42; in experiment [2], 8.72. For the same molecule, the ED50 in experiment [3] amounted to 5.2 mg/kg.

As a reminder, the pIC50 is −log10 of the IC50, conventionally taken in molar units. Read a high pIC50 as a small IC50.
